Broadly, the ED50 is the dose that gives a 50% effect, or the effect in half of the subjects. A low value points to greater potency.

The structures appear in SMILES notation. “And” between values parts separate entries of the source, which are not always exact repeats. Identical values can stand only once.

For 26 molecules, ED50 and Dose results are on record in ChEMBL document CHEMBL1122310, “Synthesis of exo-3-phenylbicyclo[3.2.1]oct-3-en-2-amine and related compounds as potential analgesics” (1983).

Format in all cases: functional
For one assay, the species on record is Mus musculus. The assay is described as follows: Antinociceptive activity by measuring inhibition of acetylcholine writhing in mouse. Put shortly:
(§1)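 ED50 determination: six animals per dose group, each dose tested on two or three separate occasions. Pooled data (total dose groups of 12 or 18 animals) analysed by regression to give ED50. Inflamed-paw pressure test in rats; acetylcholine-induced writhing in mice. Doses for the rat paw test given po.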
A general note: An intraperitoneal irritant provokes the stretching counted in writhing tests.

The test system of assay [1] is Rattus norvegicus. The assay is described as follows: Behavioral stimulant activity in rat by peroral administration; Inactive.
For assay [2], the species on record is Rattus norvegicus. As to the kind of experiment: Antinociceptive activity by measuring in flamed paw pressure threshold in rat. In outline:
as §1

For assay [3], the system named is Rattus norvegicus. The assay is described as follows: Behavioral stimulant activity in rat by sc administration; Moderate CNS stimulation.
Assay [4] concerns Rattus norvegicus. The assay is described as follows: Behavioral stimulant activity in rat by sc administration; Marked CNS stimulation.
Assay [5] deals with Rattus norvegicus. The assay is described as follows: Behavioral stimulant activity in rat by sc administration; Slight to moderate CNS stimulation.
Assay [6] relates to Rattus norvegicus. As to the kind of experiment: Behavioral stimulant activity in rat by sc administration; Marked CNS activity.

On to `COCCN[C@@H]1C(c2ccccc2)=CC2CCC1C2` (some centres not stated), for which, in the assay listed under Mus musculus, the ED50 was 27.7 mg/kg.
As for `CC(C)N(C)[C@@H]1C(c2ccccc2)=CC2CCC1C2` (some centres not stated), in the assay on Rattus norvegicus [1], the Dose is 25 mg/kg. In addition, the ED50 in the assay listed under Rattus norvegicus [2] is > 30 mg/kg.
For `COc1ccc2c3c1O[C@H]1[C@@H](O)C=C[C@H]4[C@@H](C2)N(C)CC[C@@]341` [CODEINE], the ED50 was 10.3 mg/kg in the assay filed under Mus musculus and 5.7 mg/kg in the assay filed under Rattus norvegicus [2]. The same molecule yielded a Dose in the assay with Rattus norvegicus [1] of 50 mg/kg.
`CCCN(C)[C@@H]1C(c2ccccc2)=CC2CCC1C2` (some centres not stated) returned a Dose in the assay with Rattus norvegicus [1] of 25 mg/kg. Besides, the ED50 in the assay listed under Rattus norvegicus [2] is > 30 mg/kg.
Turning to `C=CCN[C@@H]1C(c2ccccc2)=CC2CCC1C2` (some centres not stated), the ED50 came to 13.7 mg/kg in the assay listed under Mus musculus and 11 mg/kg in the assay filed under Rattus norvegicus [2]. In the assay with Rattus norvegicus [3], this molecule had a Dose of 50 mg/kg.
As for `CC(N)Cc1ccccc1` (configuration not stated) [AMPHETAMINE], the figures for the ED50 in the assay filed under Mus musculus and in the assay listed under Rattus norvegicus [2] were 1.6 mg/kg and 2.1 mg/kg, respectively. The values for the Dose in the assay with Rattus norvegicus [4] and in the assay with Rattus norvegicus [5] were 12.5 mg/kg and 6.25 mg/kg, respectively.
Regarding `CN(C)CCN(C)[C@@H]1C(c2ccccc2)=CC2CCC1C2` (some centres not stated), the Dose with Rattus norvegicus [1] worked out at 25 mg/kg. Also, the ED50 in the assay listed under Rattus norvegicus [2] is > 30 mg/kg.
For the molecule `C1=C(c2ccccc2)[C@@H](NCC2CC2)C2CCC1C2` (some centres not stated), the 50% effective dose (ED50) in the assay filed under Mus musculus is 4.1 mg/kg; in the assay listed under Rattus norvegicus [2] it was > 30 mg/kg. The same molecule registered a Dose in the assay with Rattus norvegicus [1] of 25 mg/kg.
Regarding `CCN(C)[C@@H]1C(c2cccc(O)c2)=CC2CCC1C2` (some centres not stated), the Dose in the assay on Rattus norvegicus [1] stood at 25 mg/kg. For the same molecule, in the assay listed under Rattus norvegicus [2], the ED50 is > 30 mg/kg.
On the same counts, the results for `C1=C(c2ccccc2)[C@@H](NCCc2ccccc2)C2CCC1C2` (some centres not stated) are 50 mg/kg and > 30 mg/kg.
In the case of `CC(C)N[C@@H]1C(c2ccccc2)=CC2CCC1C2` (some centres not stated), the results for the ED50 in the assay filed under Mus musculus and in the assay filed under Rattus norvegicus [2] were 15.4 mg/kg and > 30 mg/kg, respectively.
`CCN(C)[C@@H]1C(c2ccccc2)=CC2CCC1C2` (some centres not stated): the ED50 in the assay filed under Mus musculus was determined as 11.8 mg/kg; in the assay listed under Rattus norvegicus [2], 1.4 mg/kg. Moreover, in the assay with Rattus norvegicus [4], the Dose worked out at 25 mg/kg.
The molecule `CN(CC1CC1)[C@@H]1C(c2ccccc2)=CC2CCC1C2` (some centres not stated) had a Dose with Rattus norvegicus [5] of 50 mg/kg. For the same molecule, in the assay listed under Rattus norvegicus [2], the ED50 is > 30 mg/kg.
In the case of `C1=C(c2ccccc2)[C@@H](N2CCCC2)C2CCC1C2` (some centres not stated), the figures for the ED50 in the assay filed under Mus musculus and in the assay listed under Rattus norvegicus [2] were 19 mg/kg and 15.7 mg/kg, respectively. Further, in the assay on Rattus norvegicus [4], the Dose was 25 mg/kg and 50 mg/kg.
As to `CN[C@@H]1C(c2ccccc2)=CC2CCC1C2` (some centres not stated), the 50% effective dose (ED50) in the assay filed under Mus musculus was determined as 4 mg/kg; in the assay listed under Rattus norvegicus [2], 13.4 mg/kg.
`CCN[C@@H]1C(c2ccccc2)=CC2CCC1C2` (some centres not stated): the 50% effective dose (ED50) in the assay listed under Mus musculus came out at 15.6 mg/kg; in the assay listed under Rattus norvegicus [2] it was 3.1 mg/kg. In addition, the Dose came out at 50 mg/kg in the assay with Rattus norvegicus [4] and 25 mg/kg in the assay with Rattus norvegicus [5].
Regarding `C1=C(c2ccccc2)[C@@H](NCC2CCCO2)C2CCC1C2` (some centres not stated), the ED50 in the assay filed under Mus musculus and in the assay listed under Rattus norvegicus [2] was > 30 mg/kg throughout. In addition, the Dose in the assay with Rattus norvegicus [1] was found to be 50 mg/kg.
Turning to `CCN(CC)[C@@H]1C(c2ccccc2)=CC2CCC1C2` (some centres not stated), the median effective dose (ED50) in the assay filed under Mus musculus is 2.4 mg/kg; in the assay filed under Rattus norvegicus [2], > 30 mg/kg. The Dose in the assay on Rattus norvegicus [5] is 25 mg/kg.
With `CCN(C)[C@@H]1C(c2cccc(OC)c2)=CC2CCC1C2` (some centres not stated), the values for the ED50 in the assay listed under Mus musculus and in the assay filed under Rattus norvegicus [2] were 30.6 mg/kg and 10.4 mg/kg, respectively.
In turn, `CCCN[C@@H]1C(c2ccccc2)=CC2CCC1C2` (some centres not stated) displayed a Dose with Rattus norvegicus [5] of 25 mg/kg. Also, the ED50 in the assay filed under Rattus norvegicus [2] was > 30 mg/kg.
For `CN(C)CCN[C@@H]1C(c2ccccc2)=CC2CCC1C2` (some centres not stated), the values for the ED50 in the assay filed under Mus musculus and in the assay listed under Rattus norvegicus [2] were 31 mg/kg and 18.1 mg/kg, respectively. Also, the Dose with Rattus norvegicus [1] amounted to 50 mg/kg.
In the assay with Rattus norvegicus [1], `COCCN(C)[C@@H]1C(c2ccccc2)=CC2CCC1C2` (some centres not stated) had a Dose of 25 mg/kg. For the same molecule, in the assay listed under Rattus norvegicus [2], the ED50 is > 30 mg/kg.
On to `C=CCN(C)[C@@H]1C(c2ccccc2)=CC2CCC1C2` (some centres not stated), for which the Dose in the assay with Rattus norvegicus [1] came to 25 mg/kg. Also, the ED50 in the assay filed under Rattus norvegicus [2] is > 30 mg/kg.
For the molecule `N[C@@H]1C(c2ccccc2)=CC2CCC1C2` (some centres not stated), the figures for the ED50 in the assay filed under Mus musculus and in the assay filed under Rattus norvegicus [2] were 8.3 mg/kg and > 10 mg/kg, respectively. Further, the Dose with Rattus norvegicus [1] and in the assay on Rattus norvegicus [6] was 25 mg/kg each time.
As to `CN(C)[C@@H]1C(c2ccccc2)=CC2CCC1C2` (some centres not stated), the ED50 turned out to be 3.9 mg/kg in the assay listed under Mus musculus and 2.9 mg/kg in the assay filed under Rattus norvegicus [2]. Moreover, in the assay on Rattus norvegicus [4], the Dose was 50 mg/kg.
As to `COc1cccc(C2=CC3CCC(C3)[C@@H]2N(C)C)c1` (some centres not stated), the ED50 was found to be 34.4 mg/kg in the assay filed under Mus musculus and 7.8 mg/kg in the assay filed under Rattus norvegicus [2]. The molecule also yielded a Dose in the assay on Rattus norvegicus [4] of 50 mg/kg.
